Measured values as given in BindingDB's records for doi:10.1021/jm049337s (Leiden/Amsterdam Center For Drug Research, 2005).

How the values were obtained:
Adenosine receptor A1 [1] = target: T1, Adenosine receptor A1 (Homo sapiens, UniProt P30542); test: Dissociation constant for [3H]-CCPA binding to Adenosine A1 receptor in the presence of compound
T1 sequence (P30542 whole entry): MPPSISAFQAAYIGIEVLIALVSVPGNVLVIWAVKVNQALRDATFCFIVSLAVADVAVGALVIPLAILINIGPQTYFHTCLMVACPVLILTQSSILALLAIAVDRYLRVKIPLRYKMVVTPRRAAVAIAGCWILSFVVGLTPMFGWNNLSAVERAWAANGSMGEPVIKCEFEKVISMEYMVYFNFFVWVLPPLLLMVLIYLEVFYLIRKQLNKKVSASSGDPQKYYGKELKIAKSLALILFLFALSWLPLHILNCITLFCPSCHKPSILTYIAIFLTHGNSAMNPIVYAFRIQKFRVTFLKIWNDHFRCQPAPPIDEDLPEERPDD
In short: (§1)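 Kinetics on membranes (30 µg) from CHO cells expressing recombinant human A1 receptors, using [3H]CCPA at 1 nM, with or without compound. Association was started by adding membranes to the radioligand. For dissociation, membranes were preloaded with radioligand for 60 min at 25 °C, then 100 µM 8-cyclopentyltheophylline was added. Bound ligand was separated by GF/B filtration and counted by scintillation; t1/2 and rate constants were derived.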

Adenosine receptor A1 [2] = target: T1, Adenosine receptor A1; test: Association constant for [3H]CCPA binding to Adenosine A1 receptor in the presence of compound; details: read-out: kon (M-1-s-1); in short: as §1

koff (Adenosine receptor A1 [1]): 0.001 s⁻¹ | kon (Adenosine receptor A1 [2]): 4.16e+06 M⁻¹ s⁻¹
Compound: c1ccc(-c2n/c(=N/C3CCCC3)sn2-c2ccccc2)cc1
